Source: ChEMBL document CHEMBL5030534, “Discovery of Novel Anti-Breast-Cancer Inhibitors by Synergistically Antagonizing Microtubule Polymerization and Aryl Hydrocarbon Receptor Expression” (J Med Chem, 2021)
Active and inactive are the calls of the source. No cut-off for these calls is given here.

Key:
[1] = Toxicity in BALB/c nude mouse xenografted with human MCF7 cells assessed as effect on spleen at 0.5 to 1 mg/kg, iv administered every 2 days for 21 days by H and E staining based assay; format: organism-based; details: in vivo, 504 h, dose 0.5-1 mg/kg, time 21 day
In short: (§1)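 Nude mice given 6 × 10⁶ MCF-7 cells subcutaneously on right flank; after 7 days randomized, eight per group. iv dosing every 2 days at 0.5 or 1 mg/kg; vehicle 10% DMSO/5% Tween 80/85% saline; paclitaxel 10 mg/kg and CA-4 20 mg/kg references. Body weight every 2 days; killed after 21 days; organs fixed, paraffin-sectioned, H&E stained.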

MCF7 [2] = assay: Antitumor activity against human MCF7 cells xenografted in BALB/c nude mouse assessed as reduction in tumor microvessel density at 1 mg/kg, iv administered every 2 days and measured after 21 days by immunohistochemistry analysis; format: functional, organism-based; details: time 21.0 day
In short: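 Same subcutaneous MCF-7 nude-mouse xenografts dosed iv every 2 days for 21 days. Tumors then fixed, paraffin-embedded and sectioned. Apoptotic cells detected by TUNEL fluorescent staining with DNA counterstain; microvessel density measured by anti-CD31 immunohistochemistry.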

MCF7 [3] = assay: Induction of apoptosis in human MCF7 cells assessed as necrotic cells at 2 nM measured after 24 hrs by Annexin V-FITC and PI staining based flow cytometry assay (reference value: 0.28%); format: functional
MCF7 [4] = assay: Antiproliferative activity against human MCF7 cells assessed as reduction in cell viability incubated for 48 hrs by MTT assay; format: functional, cell-based; details: MCF7, 48 h
In short: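 Cells seeded at 5 × 10³ per well, incubated overnight, then exposed to a range of compound concentrations for 48 h. MTT added for 4 h, medium replaced with DMSO, absorbance read at 570 nm. MCF-7, L-O2 grown in DMEM; MCF-10A, MCF-7/ADR in RPMI 1640. Three independent runs.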

[5] = Toxicity in BALB/c mouse xenografted with human MCF7 cells assessed as change in body weight at 0.5 to 1 mg/kg, iv administered every 2 days for 21 days; format: organism-based; details: in vivo, 504 h, dose 0.5-1 mg/kg, time 21 day; in short: as §1
MCF7 [6] = assay: Induction of apoptosis in human MCF7 cells assessed as early apoptotic cells at 0.5 nM measured after 24 hrs by Annexin V-FITC and PI staining based flow cytometry assay (reference value: 0.90%); format: functional
MCF7 [7] = assay: Induction of apoptosis in human MCF7 cells assessed as necrotic cells at 2 nM measured after 24 hrs by Annexin V-FITC and PI staining based flow cytometry assay (reference value: 0.9%); format: functional
MCF7 [8] = assay: Induction of apoptosis in human MCF7 cells assessed as early apoptotic cells at 2 nM measured after 24 hrs by Annexin V-FITC and PI staining based flow cytometry assay (reference value: 1%); format: functional
MCF7 [9] = assay: Induction of apoptosis in human MCF7 cells assessed as viable cells at 0.5 nM measured after 24 hrs by Annexin V-FITC and PI staining based flow cytometry assay (reference value: 96.8%); format: functional; details: read-out: Activity
MCF7 [10] = assay: Cell migration rate in human MCF7 cells at 2 nM incubated for 24 hrs by inverted fluorescence microscopic method (reference value: 11.51%); details: MCF7, 24 h
Cytochrome P450 1A1 = molecular target: T1, Cytochrome P450 1A1 (Homo sapiens, UniProt P04798); assay: Inhibition of CYP1A1 signalling in human MCF7 cells assessed as reduction in CYP1A1 level incubated for 24 hrs by Western blot analysis; format: ADME, cell-based; details: mcf7, 24 h, at 1 to 4 nM, dose 1-4 nM
T1 sequence (P04798 whole entry): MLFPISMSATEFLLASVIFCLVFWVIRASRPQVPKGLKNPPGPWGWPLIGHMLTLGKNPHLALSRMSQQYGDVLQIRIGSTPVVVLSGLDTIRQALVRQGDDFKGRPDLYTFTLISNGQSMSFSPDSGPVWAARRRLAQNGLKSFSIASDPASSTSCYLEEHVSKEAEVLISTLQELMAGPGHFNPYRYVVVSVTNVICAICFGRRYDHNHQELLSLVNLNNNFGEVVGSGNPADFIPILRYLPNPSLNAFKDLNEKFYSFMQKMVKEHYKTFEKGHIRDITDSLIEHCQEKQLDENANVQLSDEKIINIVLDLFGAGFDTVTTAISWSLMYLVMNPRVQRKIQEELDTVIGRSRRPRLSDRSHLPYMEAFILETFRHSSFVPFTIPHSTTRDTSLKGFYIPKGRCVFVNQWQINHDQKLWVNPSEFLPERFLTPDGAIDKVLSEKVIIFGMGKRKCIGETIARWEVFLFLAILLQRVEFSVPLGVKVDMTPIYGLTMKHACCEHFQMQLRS
In short: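 MCF-7 cells seeded 4 × 10⁵ per well, grown 24 h, then exposed to DMSO or 1, 2, 4 nM for 24 h; BAY 2416964 served as AhR antagonist reference. Lysates adjusted to 3 mg/mL protein by BCA, resolved on 4−20% SDS-PAGE, immunoblotted; AhR and CYP1A1 bands normalized to GAPDH. Three independent runs.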

Tubulin (Homo sapiens) = Tubulin (Homo sapiens) (UniProt P68371+Q9H4B7+P0DPH7+P68366+Q13509+Q71U36+P04350+Q3ZCM7+P07437+P68363+Q9BQE3+Q6PEY2+Q13885+Q9BVA1+Q9BUF5); assay: Induction of microtubule depolymerization in human MCF7 cells at 10 uM measured every 5 mins for 60 mins by spectrophotometric method; format: cell-based
In short: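 Purified tubulin at 2 mg/mL in PEM buffer preincubated on ice with compound or DMSO. PEG added to a final 3 mg/mL, then polymerization followed at 37 °C by absorbance at 350 nm every 5 min for 60 min.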

MCF7 [11] = assay: Induction of apoptosis in human MCF7 cells assessed as decrease in of Bcl-2 protein expression at 1 to 4 nM; format: functional, cell-based; details: dose 1-4 nM
In short: (§2)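 MCF-7 seeded 4 × 10⁵ per well for 24 h, then DMSO or compound at 1, 2, 4 nM for 24 h. Lysates protein-normalized to 3 mg/mL by BCA, resolved on 4–20% SDS-PAGE and immunoblotted. Bands quantified relative to β-actin (cell-cycle proteins) or GAPDH (apoptosis proteins); n = 3.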

[12] = Toxicity in BALB/c nude mouse xenografted with human MCF7 cells assessed as effect on heart at 0.5 to 1 mg/kg, iv administered every 2 days for 21 days by H and E staining based assay; format: organism-based; details: in vivo, 504 h, dose 0.5-1 mg/kg, time 21 day; in short: as §1
MCF7 [13] = assay: Induction of apoptosis in human MCF7 cells assessed as viable cells at 2 nM measured after 24 hrs in presence of DMBA by Annexin V-FITC and PI staining based flow cytometry assay (reference value: 96.5%); format: functional; details: read-out: Activity
MCF7 [14] = assay: Cell cycle arrest in human MCF7 cells assessed as decrease in Cdc25c protein expression; format: functional, cell-based; details: dose 1-4 nM; in short: as §2
[15] = Toxicity in BALB/c nude mouse xenografted with human MCF7 cells assessed as effect on lung at 0.5 to 1 mg/kg, iv administered every 2 days for 21 days by H and E staining based assay; format: organism-based; details: in vivo, 504 h, dose 0.5-1 mg/kg, time 21 day; in short: as §1
MCF7 [16] = assay: Induction of apoptosis in human MCF7 cells assessed as viable cells at 2 nM measured after 24 hrs by Annexin V-FITC and PI staining based flow cytometry assay (reference value: 96.5%); format: functional; details: read-out: Activity

For `Cc1nc(N(C)c2ccc3c(c2)cc(C)n3C)c2ccccc2n1`, the Activity [1] was “Non-Toxic”, the Activity (MCF7 [2]) was “Active” and the Activity (MCF7 [3]) was 4.51%. For the same molecule, the IC50 (MCF7 [4]) was 0.9 nM, the Activity [5] was “Non-Toxic” and the Activity (MCF7 [6]) was 1.28%. The Activity (MCF7 [7]) was 8.3%, the Activity (MCF7 [8]) was 6.9% and the viability at 0.0005 µM (MCF7 [9]) was 95%. For the same molecule, the Migration rate at 0.002 µM (MCF7 [10]) was 3.78%, the “inhibition (INH)” value (Cytochrome P450 1A1) was “Dose-Dependent Effect” and the Activity (Tubulin (Homo sapiens)) was “Active”. The Activity (MCF7 [11]) was “Active”, the Activity [12] was “Non-Toxic” and the viability at 0.002 µM (MCF7 [13]) was 67.5%. For the same molecule, the Activity (MCF7 [14]) was “Dose-Dependent Effect”, the Activity [15] was “Non-Toxic” and the viability at 0.002 µM (MCF7 [16]) was 40.1%.
